Here are results for 2 molecules from ChEMBL document CHEMBL5154633 (J Med Chem, 2022).

Data set [1] in a line: AUC in human plasma at 3 to 225 mg, iv administered as 2 hr infusion. It is filed as ADME, organism-based. Further details: time 2 hrs, route iv. As to conditions: dose 3-225 mg.
Data set [2] can be described thus: Half life in human plasma at 3 to 225 mg, iv administered as 2 hr infusion. In kind it is ADME, organism-based. As to conditions: dose 3-225 mg.
Data set [3] has as its system SARS-CoV-2. The data set is described as follows: Antiviral activity against SARS-COV 2 infected in human Calu-3 cells assessed as inhibition of viral replication after 48 hrs by qRT-PCR analysis. In kind it is functional, organism-based. As to conditions: Severe acute respiratory syndrome coronavirus 2, Calu-3, 48 h.
Data set [4] deals with SARS-CoV-2. Description: Antiviral activity against SARS-COV 2 infected in human Caco-2 cells assessed as inhibition of viral replication after 48 hrs by qRT-PCR analysis. It is filed as functional, organism-based. As to conditions: Severe acute respiratory syndrome coronavirus 2, Caco-2, 48 h. In general terms: In qPCR the cycle at which signal appears reflects the starting amount.

Data set [5] relates to SARS-CoV-2. Description: Antiviral activity against SARS-COV 2 infected in African green monkey Vero E6 cells assessed as inhibition of viral replication after 48 hrs by qRT-PCR analysis. As to conditions: Severe acute respiratory syndrome coronavirus 2, Vero C1008, 48 h. It is filed as functional, organism-based.
Data set [6] concerns Murine hepatitis virus. Description: Antiviral activity against MHV-A59 infected in BALB/c mouse assessed as reduction in viral titer in liver at 100 mg/kg, ip administered at 0.5 hrs post infection followed by 50 mg/kg administered daily measured upto 14 days by qRT-PCR analysis. It is filed as functional. As to conditions: time <= 14 day. Further details: scale not given: the % may be the effect or the level left. The method in brief: (§1)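 Male BALB/c mice were infected intranasally with MHV-A59 and dosed 100 mg/kg IG or IP at 0.5 hpi, then 50 mg/kg daily. Three mice per group were killed at 3 dpi. Liver RNA was extracted and viral load quantified by qRT-PCR against PBS-treated infected controls.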

The nature of data set [7]: AUC(0 to t) in Sprague-Dawley rat at 30 mg/kg, iv measured over 48 hrs by HPLC/MS analysis. The note with it: in vivo. In kind it is ADME, organism-based. Further details: dose 30 mg/kg, time 48 hrs, route iv.
Data set [8] has as its system Murine hepatitis virus. The data set is described as follows: Antiviral activity against MHV-A59 infected in BALB/c mouse assessed as improvement in survival at 100 mg/kg, ig administered at 0.5 hrs post infection followed by 50 mg/kg administered daily measured upto 14 days. It is filed as functional. The note with it: time <= 14 day. The method in brief:
(§2)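 Male SPF BALB/c mice, 3–4 weeks old, were inoculated intranasally with 30 μL MHV-A59 in PBS (TCID50 10^-7.125/100 μL). They received 100 mg/kg IG or IP at 0.5 hpi, then 50 mg/kg once daily for the next 4 d. Untreated infected controls received PBS. Survival was followed for 14 d, N = 8 per group.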

Data set [9] in a line: Toxicity in BALB/c mouse infected with MHV-A59 assessed as change in body weight at 100 mg/kg, ig administered at 0.5 hrs post infection followed by 50 mg/kg administered daily measured upto 14 days. It is filed as organism-based. The note with it: in vivo, po, 336 h, time < 14 day. The method in brief: (§3)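 MHV-A59-infected male BALB/c mice (3–4 weeks) were dosed 100 mg/kg IG or IP at 0.5 hpi, then 50 mg/kg daily for 4 d. Uninfected drug-treated and PBS-only groups served as controls. Body weight was recorded daily for 14 d, N = 8 per group.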

Data set [10] in a line: AUC(0 to t) in Sprague-Dawley rat at 30 mg/kg, ig measured over 48 hrs by HPLC/MS analysis. In kind it is ADME, organism-based. Further details: dose 30 mg/kg, time 48 hrs, route ig. As to conditions: in vivo, po.
Data set [11] can be described thus: Toxicity AAV-human ACE2 transduced BALB/c mouse infected with SARS-COV2 assessed as loss of body weight at 25 mg/kg/day, ip administered 1 day prior to viral infection and treated for 8 days. In kind it is organism-based. As to conditions: in vivo, 192 h, time 8 day.
Data set [12] has as its system Vero C1008. The data set is described as follows: Cytotoxicity against African green monkey Vero cells assessed as reduction in cell viability upto 50 uM measured for 48 hrs by CCK8 assay. In kind it is toxicity, cell-based. As to conditions: chlorocebus sabaeus, vero c1008, 48 h. The method in brief: (§4)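 Vero E6, Calu-3 or Caco-2 cells were seeded at 20 000/well. They were exposed to 0, 0.01, 0.1, 1, 5, 10 or 50 μM compound for 48 h, and viability was read by CCK-8.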
In general terms: Tetrazolium dyes change colour on reduction, which living cells bring about.

Data set [13] can be described thus: Tmax in Sprague-Dawley rat at 30 mg/kg, ig measured over 48 hrs by HPLC/MS analysis. In kind it is ADME, organism-based. As to conditions: in vivo, po.
Data set [14] has as its system SARS-CoV-2. Description: Antiviral activity against SARS-CoV-2 infected in AAV-human ACE2 transduced BALB/c mouse assessed as viral clearance in lungs at 25 mg/kg/day, ip administered 1 day prior to viral infection and measured after 2 days post infection by focus forming assay. It is filed as functional, organism-based. As to conditions: Severe acute respiratory syndrome coronavirus 2, time 3.0 day.

Data set [15] in a line: Toxicity in BALB/c mouse infected with MHV-A59 assessed as change in body weight at 100 mg/kg, ip administered at 0.5 hrs post infection followed by 50 mg/kg administered daily measured upto 14 days. It is filed as organism-based. As to conditions: in vivo, 336 h, time < 14 day. The method in brief:
as §3

For data set [16], the system named is Calu-3. Description: Cytotoxicity against human Calu-3 cells assessed as reduction in cell viability upto 50 uM measured for 48 hrs by CCK8 assay. It is filed as toxicity, cell-based. As to conditions: calu-3, 48 h. The method in brief: as §4
Data set [17] deals with Caco-2. The data set is described as follows: Cytotoxicity against human Caco-2 cells assessed as reduction in cell viability upto 50 uM measured for 48 hrs by CCK8 assay. In kind it is toxicity, cell-based. The note with it: caco-2, 48 h. The method in brief: as §4
Data set [18] can be described thus: Tmax in Sprague-Dawley rat at 30 mg/kg, iv measured over 48 hrs by HPLC/MS analysis. The note with it: in vivo. It is filed as ADME, organism-based.
Data set [19] has as its system Murine hepatitis virus. The data set is described as follows: Antiviral activity against MHV-A59 infected in BALB/c mouse assessed as reduction in viral titer in liver at 100 mg/kg, ig administered at 0.5 hrs post infection followed by 50 mg/kg administered daily measured upto 14 days by qRT-PCR analysis. In kind it is functional. Further details: scale not given: the % may be the effect or the level left. As to conditions: time <= 14 day. The method in brief: as §1

The nature of data set [20]: Cmax in Sprague-Dawley rat at 30 mg/kg, iv measured over 48 hrs by HPLC/MS analysis. The note with it: in vivo. In kind it is ADME, organism-based. Further details: dose 30 mg/kg, time 48 hrs, route iv.
The subject of data set [21] is Murine hepatitis virus. The data set is described as follows: Antiviral activity against MHV-A59 infected in BALB/c mouse assessed as improvement in survival at 100 mg/kg, ip administered at 0.5 hrs post infection followed by 50 mg/kg administered daily measured upto 14 days. In kind it is functional. The note with it: time <= 14 day. The method in brief:
as §2

Data set [22] in a line: Oral bioavailability in Sprague-Dawley rat at 30 mg/kg measured over 48 hrs by HPLC/MS analysis. It is filed as ADME, organism-based. As to conditions: in vivo.

Active and inactive are the calls of the source. The calls are words filed in the database; no cut-off is given here.

A word on the AUC: it is the area under the concentration-time curve, a measure of exposure. A word on the half-life: it is how long it takes for the measured level to halve. Broadly, the IC50 is the midpoint of a concentration-inhibition curve. With `CCC(CC)COC(=O)[C@H](C)N[P@](=O)(OC[C@H]1O[C@@](C#N)(c2ccc3c(N)ncnn23)[C@H](O)[C@@H]1O)Oc1ccccc1`, in data set [1], the AUC at 2 h worked out at 1590 ng·h/mL. Besides, in data set [2], the half-life is under 60 min. For the same molecule, the figures for the IC50 in data set [3], in data set [4] and in data set [5] were 650 nM, 580 nM and 1350 nM, respectively.

By AUC(0-t) is commonly meant the area under the concentration-time curve up to a stated or last time point. By Tmax is commonly meant the time at which the peak concentration occurs. One may read the Cmax as the highest concentration seen after dosing. What is called bioavailability is dose-corrected exposure relative to a reference, in per cent. Consider `N#C[C@@]1(c2ccc3c(N)ncnn23)O[C@H](CO)[C@@H](O)[C@H]1O` [GS-441524], for which, in data set [1], the exposure (AUC) at 2 h stood at 2230 ng·h/mL. The Activity is reported as 99.9% in data set [6]; 100% in data set [8]; “Toxic” in data set [9]; “Non-Toxic” in [11]; “Non-Toxic” in data set [12]; “Toxic” in [15]. The Activity entry in data set [16] is “Non-Toxic”; in data set [17] it was “Non-Toxic”; in data set [19] it was 99.9%; in data set [21], 100%. Further, the results for the AUC(0-t) at 48 h in data set [7] and in data set [10] were 592000 ng·h/mL and 28700 ng·h/mL, respectively. The IC50 is 3210 nM in [3], 3620 nM in data set [4] and 700 nM in [5]. In addition, the Tmax in [13] was found to be 56.4 min; in [18], 6 min. The result in [14] was Active. In data set [20], this molecule yielded a Cmax of 164 µg/mL. Also, in data set [22], the bioavailability was 4.84%.
